The results in this text go back to PubChem BioAssay AID743214 (The Scripps Research Institute Molecular Screening Center, 2013).

The campaign covered roughly 2,100 compounds. About 10 (0.5%) were called active.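 Rule for the calls: active = mean triplicate inhibition above the solvent-only control wells' mean plus 3 SD (cut at about 12% in these data); inactive = the rest.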 A selection follows.

In the assay the target is Disintegrin and metalloproteinase domain-containing protein 17 (Homo sapiens) (UniProt P78536). In words: ADAM17 inhibitors, counter-screen for ADAM10 exosite inhibitor project, biochemical, QFRET, high throughput (AID 743214).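 Note: 0% = DMSO wells and 100% = marimastat wells.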 The following applies: ADAM17 QFRET peptide cleavage, EDANS fluorescence; at 6.95 µM; active compounds read high. An outline of the steps: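 Assay system: ADAM17 enzyme, quenched-FRET peptide cleavage | Quantity: ADAM17 2X stock, 20 nM | Also added: EDANS/DABCYL DM2 peptide substrate, added as 2X stock of 20 µM | Schedule: 30 min compound–enzyme preincubation, then 3 h reaction, both 25 °C | Detection: EDANS fluorescence, excitation 359 nm, emission 460 nm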
Chain of Disintegrin and metalloproteinase domain-containing protein 17 (Homo sapiens) (P78536 215-824 limits assumed): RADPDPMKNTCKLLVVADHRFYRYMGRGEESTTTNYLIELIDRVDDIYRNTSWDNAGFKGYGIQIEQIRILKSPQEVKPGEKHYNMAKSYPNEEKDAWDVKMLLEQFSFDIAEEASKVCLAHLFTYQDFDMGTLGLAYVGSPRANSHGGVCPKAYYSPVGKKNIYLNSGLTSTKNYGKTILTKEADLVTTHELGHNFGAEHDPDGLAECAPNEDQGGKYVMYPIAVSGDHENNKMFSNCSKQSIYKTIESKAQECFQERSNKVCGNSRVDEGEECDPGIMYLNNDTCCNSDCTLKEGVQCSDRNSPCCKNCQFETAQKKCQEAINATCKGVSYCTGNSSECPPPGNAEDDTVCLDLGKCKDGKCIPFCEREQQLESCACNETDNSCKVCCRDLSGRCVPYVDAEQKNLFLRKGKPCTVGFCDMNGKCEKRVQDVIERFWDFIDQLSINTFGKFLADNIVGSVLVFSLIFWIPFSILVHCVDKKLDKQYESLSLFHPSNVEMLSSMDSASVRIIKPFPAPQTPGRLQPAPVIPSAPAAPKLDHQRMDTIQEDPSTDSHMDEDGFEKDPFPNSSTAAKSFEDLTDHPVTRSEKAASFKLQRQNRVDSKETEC
A general note: A counterscreen serves to expose hits that act by an unwanted route or on another target.
In the case of `Cn1c(CNc2nc(-c3ccccc3)cs2)nnc1SCC(=O)c1ccccc1`, the inhibition (as a rule, the change of the read-out against control, counted positive when it falls) was 0.06% (inactive). To `COc1ccc(C(CCN(Cc2ccc(OC)c(OC)c2)C(=O)CCl)c2ccccc2)cc1` (stereo unspecified) belongs 1.03% (inactive); to `CCOc1cc(/C=N/NC(=O)c2cc(-c3ccccc3)nc3ccccc23)ccc1O`, 4.94% (inactive).

For the compound `O=C(CSC1=NCCS1)Nc1nc(-c2ccccc2)cs1`, the inhibition was 0.66% (inactive). To `COc1ccc(OCCCn2cccc2/C=C2/C(=N)N3OC(C)=CC3=NC2=O)cc1` belongs 0.03% (inactive); to `Cc1ccc(/C=N/NC(=O)CSc2nc3ccccc3o2)cc1`, 0.11% (inactive); to `COc1cc(/C=C2/SC(=S)N(Cc3ccccc3)C2=O)cc(OC)c1O`, 3.03% (inactive). To `CN(C)S(=O)(=O)c1cccc(NC(=O)COC(=O)C2(c3ccccc3F)CCCC2)c1` belongs 0.96% (inactive).

As for `N/C(Cc1ccc([N+](=O)[O-])cc1)=N\OC(=O)COc1ccc2ccccc2c1`, the inhibition is 1.74% (inactive).

Consider `O=C1NC(Nc2nc3ccccc3s2)(C(F)(F)F)C(=O)N1C1CCCCC1` (stereo unspecified), for which the inhibition is 0.94% (inactive).

With `COc1cc(C2CC(=O)N3CN(Cc4ccccc4)CSC3=C2C#N)ccc1OCc1ccccc1` (stereo unspecified), the inhibition was 2.1% (inactive).

Take `O=C(OCc1ccc(-c2ccccc2)cc1)c1cccc(O)c1`: the inhibition was 4.02% (inactive). In the case of `COC(=O)[C@@]12C[C@@H](CC(=O)NCCCCc3ccccc3)C(=O)N(CCc3ccc(OC)c(OC)c3)C1=CCC(C)(C)C2` it was 0.87% (inactive). In the case of `COc1cc(Cl)c(S(=O)(=O)N2CCN(Cc3ccc4c(c3)OCO4)CC2)cc1Cl` it was 1.24% (inactive); in that of `CCOc1ccc(Nc2oc(Cc3ccccc3)nc2C#N)cc1`, 1.58% (inactive); in that of `CCOc1ccc(Br)cc1S(=O)(=O)Nc1ccc(C(=O)OC(C)C(=O)N(C)c2ccccc2)cc1` (stereo unspecified), 2.71% (inactive). To `C=CCC[C@@H](Cc1ccc(F)cc1)C(=O)O[C@H](CNC(=O)[C@H](CC=C)CC(=O)N(CCO)Cc1ccccc1)c1ccccc1` belongs 3.84% (inactive); to `O=C(Cc1ccc(Cl)c(Cl)c1)Nc1ccc(SC(F)F)cc1`, 2.25% (inactive); to `CC(C)(C)c1ccc(S(=O)(=O)NCC2CCN(C(=O)C(=O)c3cc4ccccc4o3)CC2)cc1`, 1.76% (inactive). Consider `COc1ccc(Cl)cc1NC(=O)COC(=O)C(CC(C)C)N1C(=O)C2CC=CCC2C1=O` (stereo unspecified), for which the inhibition is 0.79% (inactive). To `CC(C)(C)c1ccc(C(=O)Nc2cc(Cl)c(Br)cc2C(=O)O)cc1` belongs 0.16% (inactive); to `CCCCCc1c(-c2ccc(OC)c(OC)c2)ncn1CCc1ccccc1OC`, 1.69% (inactive). Regarding `Cc1ccc(NS(=O)(=O)c2ccc(C)c(NC(=O)COc3ccc4ccccc4c3)c2)c(C)c1`, the inhibition is 4.43% (inactive).

For the compound `COc1ccc(NS(=O)(=O)c2ccc(C)c(C(=O)NNC(=O)c3csc(N4CCOCC4)n3)c2)cc1`, the inhibition was 1.55% (inactive).

For `O=C(COC(=O)CCCSc1nc2ccccc2[nH]1)Nc1ccc(Oc2ccccc2)cc1`, the inhibition was 3.79% (inactive). To `Cc1cccc(CCNS(=O)(=O)c2ccc(S(=O)(=O)NC3CCCC3)cc2)c1` belongs -0.14% (inactive). In the case of `O=C(CSCc1ccc(Br)cc1)Nc1ccc(S(=O)(=O)N2CCCCCC2)cc1` it was 3.71% (inactive); in that of `O=Cc1cn(CCOc2ccc(F)cc2)c2ccccc12`, -0.11% (inactive). In the case of `O=C(Nc1cccc(S(=O)(=O)Nc2ccc(Cl)cc2)c1)c1ccc2c(c1)OCCO2` it was 2.96% (inactive).

`COc1cccc(NC(=O)CN2CCN(c3nc(-c4cccc(OC)c4)cs3)CC2)c1`: the inhibition was 2.32% (inactive). To `Cc1ccc(NC(=O)c2nc[nH]c2C(=O)N[C@@H](CCCCNC(=O)OC(C)(C)C)C(=O)OC(C)(C)C)cc1` belongs 3.32% (inactive). For the compound `S=c1[nH]cc(-c2ccc(Cl)cc2)n1-c1ccccc1`, the inhibition was 0.72% (inactive). In the case of `CCC1(C)Cc2c(sc3nnn(CC(=O)Nc4ccc(Cl)cc4)c(=O)c23)CO1` (stereo unspecified) it was 1.24% (inactive). Regarding `CC(C)(C)N1C(=O)[C@H]2[C@@H](c3ccc(Br)cc3)N3C(=O)N(c4cccc(Cl)c4)C(=O)[C@@]3(C)[C@H]2C1=O`, the inhibition was 0.76% (inactive). In the case of `Cc1ccc(S(=O)(=O)N(CC(=O)Nc2cccnc2)c2ccc(Br)cc2)cc1` it was 0.35% (inactive). With `O=C(NCCc1ccc(Cl)cc1Cl)c1cc([N+](=O)[O-])c[nH]c1=O`, the inhibition was 0.13% (inactive).

As for `O=S(=O)(c1cccc(S(=O)(=O)N2CCC(n3nnc4ccccc43)CC2)c1)N1CCCCC1`, the inhibition was 0.16% (inactive). In the case of `C#CCN(C[C@H]1[C@H](OC(=O)NC2CCCC2)[C@H](OC(=O)NC2CCCC2)C[C@H]2C(=O)N(c3ccccc3)C(=O)[C@@H]12)S(=O)(=O)c1ccc(C)cc1` it was 1.32% (inactive); in that of `COc1ccc([C@@H]2[C@@H]3C(=O)N(C(C)(C)C)C(=O)[C@@H]3[C@]3(Cc4ccccc4)C(=O)N(c4cccc(Br)c4)C(=O)N23)cc1`, 2.34% (inactive); in that of `O=C(CC(O)(C(F)(F)F)C(F)(F)F)Nc1ccc(Cl)c(Cl)c1`, 1.21% (inactive). In the case of `O=S(=O)(c1ccccc1)N(Cc1cccc(F)c1)c1ccccc1` it was 0.96% (inactive). In the case of `C=C(C)COc1ccc(-c2n[nH]c(C)c2-c2ccccc2)c(O)c1` it was 3.15% (inactive); in that of `COc1ccc(C(N)c2csc(NC(=O)Nc3cccc(C(F)(F)F)c3)n2)cc1` (stereo unspecified), 1.65% (inactive); in that of `COC(=O)C1NN=C(C(=O)c2ccc(Br)cc2)C1c1cccc(Br)c1` (stereo unspecified), 1.16% (inactive). As for `CCC(C(=O)OCC(=O)Nc1ccccc1-c1ccccc1)c1ccccc1` (stereo unspecified), the inhibition was 1.36% (inactive). To `COc1cccc(C2CC(c3ccccc3)=NN2S(=O)(=O)c2ccccc2)c1OC` (stereo unspecified) belongs 1.14% (inactive); to `Cc1ccc(S(=O)(=O)N2CCN(C(=O)COC(=O)c3c(C)cc(C)cc3C)CC2)c(C)c1`, 1.25% (inactive). As to `CC(N=Cc1nc(-c2ccccc2)oc1O)c1ccccc1` (stereo unspecified), the inhibition was 1.57% (inactive).

As for `Cc1cccc(C2c3[nH]c4ccccc4c3CCN2C(=O)c2cc(-c3cccn3C)n[nH]2)n1` (stereo unspecified), the inhibition was 2.55% (inactive). To `COc1ccc([C@H]2CC(=O)C=C(c3ccc(OC(F)(F)F)cc3)C2)cc1OC` belongs 0.8% (inactive); to `O=C(CC1SC(=Nc2ccccc2)N(Cc2ccccn2)C1=O)Nc1cccc(Cl)c1` (stereo unspecified), 2.48% (inactive); to `COc1cc(/C=N/O)cc(Br)c1OS(=O)(=O)c1ccc(C)cc1`, 0.97% (inactive).

With `CC(C)C(=O)Nc1cccc(NC(=S)NC(=O)C(c2ccccc2)c2ccccc2)c1`, the inhibition is 3.08% (inactive). In the case of `CC(C)(C)OC(=O)N1CCC(NC(=O)c2[nH]cnc2C(=O)N[C@@H](Cc2ccccc2)C(=O)OCc2ccccc2)CC1` it was 3.26% (inactive); in that of `CCOc1ccc(N2C(=O)CC(N(CCc3ccc(OC)c(OC)c3)C(=S)Nc3ccccc3)C2=O)cc1` (stereo unspecified), 0.25% (inactive); in that of `CCCC(=O)n1nc(NCc2ccc(OC)cc2)nc1NCc1ccc(OC)cc1`, 2.02% (inactive). To `O=C(/C=C/c1ccc(F)cc1)NC(=S)NNC(=O)c1cccnc1` belongs 0.5% (inactive). To `COc1cccc(NC(=O)C2C(c3ccccc3)C2(Cl)Cl)c1` (stereo unspecified) belongs 1% (inactive); to `CC1(C)C=Cc2c(ccc3c2OC[C@@H](c2ccc(O)cc2O)C3)O1`, 2.8% (inactive); to `Cc1ccc(C)c(NC(=S)NNC(=O)c2csc(C)c2)c1`, 2.16% (inactive).

Turning to `COc1ccc(S(=O)(=O)N2CCN(C(C)C(=O)Nc3ccc(C(C)C)cc3)CC2)cc1` (stereo unspecified), the inhibition was 1.3% (inactive).

As to `COc1ccc(C(=O)NNC(=S)NC(=O)c2ccccc2)cc1`, the inhibition is 0.42% (inactive). To `O=C1[C@H]2[C@@H](c3ccc(F)cc3)N3C(=O)N(c4ccc(C(F)(F)F)cc4)C(=O)[C@@]3(Cc3ccccc3)[C@H]2C(=O)N1C1CCCCC1` belongs 2.35% (inactive); to `COc1cccc(CC2(CO)CCCN(Cc3ccc(OC(F)F)cc3)C2)c1` (stereo unspecified), 0.36% (inactive); to `CC(C)Oc1cc(F)ccc1-c1cc(C(=O)Nc2cccc(Cl)c2)[nH]n1`, 2.81% (inactive). To `CCOc1cc(NC(=O)c2ccccc2C(=O)O)c(OCC)cc1NC(=O)c1ccccc1F` belongs 2.06% (inactive).

As to `Cc1csc(NC(=S)Nc2cccc(Cl)c2)n1`, the inhibition is 2.94% (inactive). In the case of `O=C(NC(Cc1c[nH]c2ccccc12)C(=O)N/N=C/c1ccc(Br)cc1)c1cccs1` (stereo unspecified) it was 3.25% (inactive).

Consider `Cc1cc(C)cc(NS(=O)(=O)c2ccc(Oc3ncc(C(F)(F)F)cc3Cl)cc2)c1`, for which the inhibition is 5.19% (inactive). To `Cc1ccc(N(NC(=O)C(C)(C)O)C(=O)c2ccccc2)cc1C` belongs -0.31% (inactive); to `O=C1[C@H]2[C@@H](c3ccc(C(F)(F)F)cc3)N[C@]3(CCCN(Cc4ccc(Br)cc4)C3=O)[C@H]2C(=O)N1Cc1ccccc1`, 2.47% (inactive). Regarding `Cc1[nH]c2ccccc2c1C(=O)COC(=O)c1c(-c2ccccc2)noc1C`, the inhibition was 2.46% (inactive).

Consider `CC1(Cc2cccc(C#N)c2)C(=O)Nc2ccc(-c3cccc(C(F)(F)F)c3)cc21` (stereo unspecified), for which the inhibition is 2.64% (inactive). In the case of `Cc1ccc(OCc2nnc(SC/C=C/c3ccccc3)n2Cc2ccco2)cc1` it was 2.07% (inactive); in that of `Cc1ccccc1-n1c(SCC(=O)Nc2cccc3ccccc23)nc(O)cc1=O`, 0.79% (inactive). As for `O=C(CNC(=O)c1ccc(Cl)cc1Cl)NCC(=O)Nc1ccccc1N1CCOCC1`, the inhibition was -0.05% (inactive). In the case of `Cc1cnc(C(=O)OCc2c(C)cc(C(C)(C)C)cc2C)cn1`, the inhibition was 0.19% (inactive).

For `Cc1cc(C)cc(NC(=O)CSCc2cnn(-c3ccccc3)c2-n2cccc2)c1`, the inhibition is 1.7% (inactive). To `c1ccc2c(CCN3CCNC[C@H]3Cc3cccc4ccccc34)cccc2c1` belongs 2.24% (inactive); to `Cc1cc(O)ccc1-c1cc(C(=O)NCc2cc(C(F)(F)F)cc(C(F)(F)F)c2)[nH]n1`, 1.86% (inactive). To `Cc1cc(C)cc(NC(=S)NCCc2c[nH]c3ccccc23)c1` belongs 0.79% (inactive); to `COc1ccc(C2CC(c3ccccc3)=NN2C(=O)COC(=O)COc2ccccc2)cc1` (stereo unspecified), 3.56% (inactive); to `C=CC[C@H](CC(=O)N(CCO)Cc1ccccc1)C(=O)N[C@@H](COC(=O)[C@@H](CC=C)Cc1ccc(F)cc1)Cc1ccccc1`, 3.06% (inactive).

As for `CCC(C)(C)c1ccc(Oc2ccc(NC(=O)COC(=O)C3=COCCO3)cc2)cc1`, the inhibition is 3.28% (inactive).

Consider `COc1ccc(Cl)cc1NC(=O)CN(C)C(=O)CCCc1c[nH]c2ccccc12`, for which the inhibition was 0.4% (inactive).

`COc1ccccc1CC1(C)C(=O)Nc2ccc(OC(F)(F)F)cc21` (stereo unspecified): the inhibition is 0.53% (inactive). To `CC(C)(C)OC(=O)CNC(=O)c1[nH]cnc1C(=O)N[C@@H](Cc1ccccc1)C(=O)OCc1ccccc1` belongs 2.08% (inactive); to `C=CCC[C@@H](Cc1ccc(F)cc1)C(=O)OC[C@H](Cc1c[nH]c2ccccc12)NC(=O)[C@@H](CC=C)CC(=O)N(CCO)Cc1ccccc1`, 3.11% (inactive). To `Cc1cc(Nc2ccccc2)n(C(=O)c2ccc(N)cc2)n1` belongs 0.56% (inactive); to `O=C(NCc1ccccc1)c1onc(CSc2nc3ccccc3[nH]2)c1C(=O)NCc1ccccc1`, 1.52% (inactive); to `COc1ccc(C(=O)NN2C(=O)C3C(c4ccccc4)C=CC(c4ccccc4)C3C2=O)cc1` (stereo unspecified), 2.28% (inactive). On to `N#Cc1nc(Cc2cccc3ccccc23)oc1NCc1ccc2c(c1)OCO2`, for which the inhibition was 2.25% (inactive). `CC(C)Oc1ccc(CC(=O)NNC(=S)Nc2ccc(Br)cc2)cc1`: the inhibition is 0.68% (inactive).

Regarding `Cn1nc(C(F)(F)F)c(C(=O)Nc2cccc(C(F)(F)F)c2)c1SCc1ccc(Cl)cc1`, the inhibition was 2.65% (inactive). To `O=C(Oc1cccc(N2C(=O)C3C4c5ccccc5C(c5ccccc54)C3C2=O)c1)c1ccco1` (stereo unspecified) belongs 1.5% (inactive); to `COc1cc(/C=N/n2c(C)n[nH]c2=S)ccc1OCc1ccccc1`, -0.91% (inactive).
